This is an account of results in ChEMBL document CHEMBL4152296, “Synthesis, biological evaluation and molecular modeling of novel azaspiro dihydrotriazines as influenza virus inhibitors targeting the host factor dihydrofolate reductase (DHFR)” (Eur J Med Chem, 2018).

The source made the active and inactive calls. The calls are words filed in the database; no cut-off is given here.

A short description of series [1]: Cytotoxicity against human HeLa cells assessed as alterations in normal cell morphology measured after 3 to 6 days by microscopic analysis. Format: cell-based. The method, boiled down: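 Mock-infected HeLa cultures in 2% FCS medium received serial five-fold dilutions […] for 3–6 days at 37 °C. MCC was the lowest concentration giving microscopically visible minimal change in cell morphology (rounding, shrinking, lysis).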

The next series deals with Human alphaherpesvirus 1. Put plainly: Antiviral activity against Herpes simplex virus type 1 infected in human HEL299 cells assessed as inhibition of virus-induced cytopathic effect after 3 to 6 days by MTS assay. Format: functional, organism-based. (Protection from cytopathic effect is a common read-out in antiviral testing.)
The subject of another series is Influenza A virus. Nature of the series: Antiviral activity against Influenza A virus (A/Puerto Rico/8/34(H1N1)) infected in MDCK cells assessed as protection against virus-induced reduction in cell viability after 3 to 6 days by MTS assay. Format: functional, organism-based. As to conditions: A/Puerto Rico/8/1934(H1N1). The method, boiled down:
(§1)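 MDCK cells seeded at 9000/well and infected one day later (semiconfluent) with 100 CCID50 virus. Medium was FCS-free Ultra MDCK with 2 μg/mL TPCK-trypsin. Serial five-fold compound dilutions (top 100 μM) were added with the virus, followed by 3–6 days at 35 °C. MTS read-out gave % protection versus virus and mock controls. EC50 was interpolated from semi-log curves; mean of two or three experiments.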

Series [2] is described as follows: Cytotoxicity against MDCK cells assessed as alterations in normal cell morphology measured after 3 to 6 days by microscopic analysis. The class given is cell-based, Canis lupus familiaris. As to conditions: dog. A digest of the protocol:
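Uninfected MDCK cultures in FCS-free Ultra MDCK medium with trypsin received five-fold compound dilutions (up to […]) for 3–6 days at 35 °C. Microscopy scored morphology, and MCC was taken as the lowest concentration causing minimal rounding, shrinking or lysis.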

In series [3] the test system is Mammalian orthoreovirus 1. Put plainly: Antiviral activity against Reovirus-1 infected in African green monkey Vero cells assessed as inhibition of virus-induced cytopathic effect after 3 to 6 days by MTS assay. The class given is functional, organism-based.
In the next series the test system is Sindbis virus. Nature of the series: Antiviral activity against Sindbis virus infected in African green monkey Vero cells assessed as inhibition of virus-induced cytopathic effect after 3 to 6 days by MTS assay. The class given is functional, organism-based.
Series [4] has as its system Human immunodeficiency virus. Nature of the series: Antiviral activity against HIV. Format: functional, organism-based.
Series [5] deals with Respiratory syncytial virus. Nature of the series: Antiviral activity against Respiratory syncytial virus Long infected in human HeLa cells assessed as inhibition of virus-induced cytopathic effect after 3 to 6 days by MTS based microscopy. The class given is functional, organism-based.
The next series deals with MDCK. Nature of the series: Cytotoxicity against MDCK cells assessed as reduction in cell viability measured after 3 to 6 days by MTS assay. Format: cell-based, Canis lupus familiaris. As to conditions: dog. A digest of the protocol: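 Mock-infected MDCK plates were run in parallel (FCS-free Ultra MDCK medium with TPCK-trypsin) with serial five-fold dilutions up to […], 35 °C for 3–6 days. CC50 was interpolated from semi-log dose-response curves; mean of two or three experiments.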

Another series has as its system Human coronavirus 229E. Nature of the series: Antiviral activity against Human coronavirus 229E infected in human HEL299 cells assessed as inhibition of virus-induced cytopathic effect after 3 to 6 days by MTS assay. Format: functional, organism-based.
A further series relates to Human respirovirus 3. Nature of the series: Antiviral activity against Parainfluenza virus 3 infected in African green monkey Vero cells assessed as inhibition of virus-induced cytopathic effect after 3 to 6 days by MTS assay. The class given is functional, organism-based.
Another series has as its system Human adenovirus 2. Nature of the series: Antiviral activity against Human adenovirus type 2 infected in human HEL299 cells assessed as inhibition of virus-induced cytopathic effect after 3 to 6 days by MTS assay. Format: functional, organism-based.
The test system of the next series is Vaccinia virus. Nature of the series: Antiviral activity against Vaccinia virus infected in human HEL299 cells assessed as inhibition of virus-induced cytopathic effect after 3 to 6 days by MTS assay. Format: functional, organism-based. As to conditions: Orthopoxvirus vaccinia.
For a further series, the system named is Influenza B virus. Nature of the series: Antiviral activity against Influenza B virus B/Ned/537/05 infected in MDCK cells assessed as protection against virus-induced reduction in cell viability after 3 to 6 days by MTS assay. The class given is functional, organism-based. As to conditions: B/Ned/537/05, MDCK. The method, boiled down:
as §1
A general note: Formazan colour is commonly taken as a measure of viable cells.

In series [6] the test system is Vesicular stomatitis virus. Nature of the series: Antiviral activity against Vesicular stomatitis virus infected in human HEL299 cells assessed as inhibition of virus-induced cytopathic effect after 3 to 6 days by MTS assay. Format: functional, organism-based.
The next series has as its system Human alphaherpesvirus 2. Nature of the series: Antiviral activity against Herpes simplex virus type 2 infected in human HEL299 cells assessed as inhibition of virus-induced cytopathic effect after 3 to 6 days by MTS assay. Format: functional, organism-based.
The next series deals with Vero. Nature of the series: Cytotoxicity against African green monkey Vero cells assessed as reduction in cell viability measured after 3 to 6 days by MTS assay. The class given is cell-based. As to conditions: chlorocebus sabaeus.
A further series has as its system Punta Toro virus. Put plainly: Antiviral activity against Punta Toro virus infected in African green monkey Vero cells assessed as inhibition of virus-induced cytopathic effect after 3 to 6 days by MTS assay. The class given is functional, organism-based.
Another series relates to Yellow fever virus. Nature of the series: Antiviral activity against Yellow fever virus infected in African green monkey Vero cells assessed as inhibition of virus-induced cytopathic effect after 3 to 6 days by MTS assay. The class given is functional, organism-based.
For another series, the system named is Coxsackievirus B4. Nature of the series: Antiviral activity against Coxsackie B4 virus infected in human HeLa cells assessed as inhibition of virus-induced cytopathic effect after 3 to 6 days by MTS assay. Format: functional, organism-based.

A word on the EC50: it is the concentration giving half of the maximal effect. In general, CC50 refers to the concentration giving 50% cytotoxicity. For the compound `NC1=NC2(CCN(C(=O)C3CCC3)CC2)N(c2cccc(Cl)c2)C(N)=N1`, the MCC in series [1] is greater than 100 µM; in series [2], no less than 20 µM. The result (in the series with Human alphaherpesvirus 1; in series [3]; in the series with Sindbis virus; in series [4]; with Human coronavirus 229E; in the series on Human respirovirus 3) was inactive. Moreover, the result (with Human adenovirus 2; in the series with Vaccinia virus; in series [6]; in the series on Human alphaherpesvirus 2; with Punta Toro virus; in the series with Yellow fever virus) was inactive. Also, the result with Coxsackievirus B4 was inactive. For the same compound, the values for the EC50 (in the series on Influenza A virus; in [5]; with Influenza B virus) were 35 µM, greater than 100 µM and 7.7 µM, respectively. Further, the half-maximal cytotoxic concentration (CC50) with MDCK was greater than 100 µM. Besides, the Activity entry with Vero was “Non-Toxic”.

On to `Cl.NC1=NC2(CCCN(Cc3ccccc3)C2)N(c2ccccc2)C(N)=N1` (stereo not given), for which the MCC in series [1] and in series [2] was greater than 100 µM each time. The outcome (with Human alphaherpesvirus 1; in series [3]; in the series with Sindbis virus; in series [4]; with Human coronavirus 229E; with Human respirovirus 3) was inactive. Further, the result (in the series on Human adenovirus 2; with Vaccinia virus; in series [6]; in the series on Human alphaherpesvirus 2; in the series with Punta Toro virus; in the series with Yellow fever virus) was inactive. Moreover, the result in the series on Coxsackievirus B4 was inactive. Further, the half-maximal effective concentration (EC50) (in the series with Influenza A virus; in series [5]; in the series with Influenza B virus) was greater than 100 µM throughout. Moreover, in the series with MDCK, the half-maximal cytotoxic concentration (CC50) is greater than 100 µM. For the same compound, the Activity entry with Vero is on record as “Non-Toxic”.

As for `COc1cccc(N2C(N)=NC(N)=NC23CCN(C(=O)c2ccc(C(F)(F)F)cc2C)CC3)c1`, the MCC in series [1] and in series [2] was greater than 100 µM throughout. The result (in the series on Human alphaherpesvirus 1; in [3]; with Sindbis virus; in series [4]; in the series on Human coronavirus 229E; in the series with Human respirovirus 3) was inactive. For the same compound, the outcome (in the series on Human adenovirus 2; with Vaccinia virus; in [6]; with Human alphaherpesvirus 2; in the series on Punta Toro virus; in the series on Yellow fever virus) was inactive. The outcome in the series on Coxsackievirus B4 was inactive. For the same compound, the concentration for a half-maximal effect (EC50) (in the series on Influenza A virus; in [5]; in the series with Influenza B virus) was greater than 100 µM each time. In addition, the CC50 in the series with MDCK is greater than 100 µM. The Activity entry with Vero was “Non-Toxic”.

As to `COCCN1C(N)=NC(N)=NC12CCN(C(=O)Nc1ccc(OC)cc1)CC2`, the MCC in series [1] and in [2] was greater than 100 µM in each case. Moreover, the result (with Human alphaherpesvirus 1; in [3]; in the series with Sindbis virus; in series [4]; in the series on Human coronavirus 229E; in the series with Human respirovirus 3) was inactive. The outcome (with Human adenovirus 2; in the series on Vaccinia virus; in series [6]; in the series with Human alphaherpesvirus 2; in the series on Punta Toro virus; in the series on Yellow fever virus) was inactive. For the same compound, the result in the series on Coxsackievirus B4 was inactive. The EC50 (with Influenza A virus; in [5]; in the series with Influenza B virus) was greater than 100 µM in each case. The 50% cytotoxic concentration (CC50) in the series on MDCK was greater than 100 µM. Further, in the series on Vero, the Activity result is “Non-Toxic”.

Regarding `CCCN1C(N)=NC(N)=NC12CCN(C(=O)c1c(C)noc1C)CC2`, the MCC in series [1] and in series [2] was greater than 100 µM each time. Further, the result (in the series on Human alphaherpesvirus 1; in [3]; in the series on Sindbis virus; in series [4]; with Human coronavirus 229E; in the series on Human respirovirus 3) was inactive. Further, the outcome (in the series with Human adenovirus 2; in the series with Vaccinia virus; in series [6]; in the series with Human alphaherpesvirus 2; with Punta Toro virus; with Yellow fever virus) was inactive. Besides, the result in the series on Coxsackievirus B4 was inactive. Also, the half-maximal effective concentration (EC50) (with Influenza A virus; in series [5]; with Influenza B virus) was greater than 100 µM throughout. Also, the CC50 in the series with MDCK was greater than 100 µM. Also, in the series with Vero, the Activity entry is recorded as “Non-Toxic”.

As to `COc1cccc(N2C(N)=NC(N)=NC23CCNCC3)c1`, the MCC in series [1] and in series [2] was greater than 100 µM throughout. For the same compound, the outcome (in the series on Human alphaherpesvirus 1; in [3]; in the series with Sindbis virus; in [4]; in the series with Human coronavirus 229E; with Human respirovirus 3) was inactive. In addition, the result (in the series with Human adenovirus 2; with Vaccinia virus; in series [6]; in the series with Human alphaherpesvirus 2; with Punta Toro virus; in the series on Yellow fever virus) was inactive. In the series with Coxsackievirus B4, the outcome was inactive. The EC50 (with Influenza A virus; in series [5]; in the series with Influenza B virus) was greater than 100 µM throughout. Also, the CC50 with MDCK is greater than 100 µM. Also, the Activity result with Vero is given as “Non-Toxic”.

For `Cl.NC1=NC2(CCCN(Cc3ccccc3)C2)N(c2ccc(Cl)cc2)C(N)=N1` (stereo not given), the MCC in [1] and in series [2] was 100 µM in each case. Also, the outcome (in the series with Human alphaherpesvirus 1; in series [3]; in the series with Sindbis virus; in series [4]; with Human coronavirus 229E; in the series with Human respirovirus 3) was inactive. Further, the result (with Human adenovirus 2; in the series on Vaccinia virus; in series [6]; in the series with Human alphaherpesvirus 2; in the series on Punta Toro virus; with Yellow fever virus) was inactive. Besides, the outcome with Coxsackievirus B4 was inactive. Also, the 50% effective concentration (EC50) (in the series with Influenza A virus; in [5]; in the series with Influenza B virus) was greater than 100 µM throughout. Moreover, the CC50 in the series on MDCK came out at 45 µM. Also, in the series on Vero, the Activity entry is “Non-Toxic”.
